Results taken from ChEMBL document CHEMBL3228007, “Ergot alkaloids. Synthesis of nitrosourea derivatives of ergolines as potential anticancer agents” (J Med Chem, 1979).

Experiments:
Rattus norvegicus = species: Rattus norvegicus; assay: Inhibition of prolactin release in rat at 10 ug relative to control; format: functional
Mus musculus [1] = assay: Toxicity in mouse allografted with mouse L1210 cells assessed as change in body weight at 100 mg/kg relative to control; format: organism-based; design: dose 100 mg/kg; conditions: in vivo
Method in brief: (§1)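 Mice bearing L1210 leukemia, six per dose group, given compound as a suspension across a range of mg/kg doses. Antitumor read-out is T/C, with cures per group recorded. Toxicity is judged by body weight loss, with loss over 4 g flagged.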

Mus musculus [2] = assay: Toxicity in mouse allografted with mouse L1210 cells assessed as survival at 6.25 mg/kg; format: organism-based; design: dose 6.25 mg/kg; conditions: in vivo; method in brief: as §1
Mus musculus [3] = assay: Toxicity in mouse allografted with mouse L1210 cells assessed as change in body weight at 50 mg/kg relative to control; format: organism-based; design: dose 50 mg/kg; conditions: in vivo; method in brief: as §1
Mus musculus [4] = assay: Toxicity in mouse allografted with mouse L1210 cells assessed as change in body weight at 12.5 mg/kg relative to control; format: organism-based; design: dose 12.5 mg/kg; conditions: in vivo; method in brief: as §1
Mus musculus [5] = assay: Toxicity in mouse allografted with mouse L1210 cells assessed as survival at 25 mg/kg; format: organism-based; design: dose 25 mg/kg; conditions: in vivo; method in brief: as §1
L1210 [6] = assay: Antitumor activity against mouse L1210 cells allografted in mouse assessed as tumor growth inhibition at 25 mg/kg relative to control; format: functional; method in brief: as §1
Mus musculus [7] = assay: Toxicity in mouse allografted with mouse L1210 cells assessed as change in body weight at 6.25 mg/kg relative to control; format: organism-based; design: dose 6.25 mg/kg; conditions: in vivo; method in brief: as §1
Mus musculus [8] = assay: Toxicity in mouse allografted with mouse L1210 cells assessed as survival at 12.5 mg/kg; format: organism-based; design: dose 12.5 mg/kg; conditions: in vivo; method in brief: as §1
Mus musculus [9] = assay: Toxicity in mouse allografted with mouse L1210 cells assessed as change in body weight at 25 mg/kg relative to control; format: organism-based; design: dose 25 mg/kg; conditions: in vivo; method in brief: as §1
L1210 [10] = assay: Antitumor activity against mouse L1210 cells allografted in mouse assessed as tumor growth inhibition at 12.5 mg/kg relative to control; format: functional; method in brief: as §1
Mus musculus [11] = assay: Toxicity in mouse allografted with mouse L1210 cells assessed as survival at 50 mg/kg; format: organism-based; design: dose 50 mg/kg; conditions: in vivo; method in brief: as §1
L1210 [12] = assay: Antitumor activity against mouse L1210 cells allografted in mouse assessed as tumor growth inhibition at 50 mg/kg relative to control; format: functional; method in brief: as §1
L1210 [13] = assay: Antitumor activity against mouse L1210 cells allografted in mouse assessed as tumor growth inhibition at 6.25 mg/kg relative to control; format: functional
Method in brief: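 L1210 leukemia in mice, six per group; compound given as a suspension across a range of dose levels; activity expressed as T/C, with cures and weight loss recorded.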

Mus musculus [14] = assay: Toxicity in mouse allografted with mouse L1210 cells assessed as survival at 400 mg/kg; format: organism-based; design: dose 400 mg/kg; conditions: in vivo; method in brief: as §1
Mus musculus [15] = assay: Toxicity in mouse allografted with mouse P388 cells assessed as change in body weight at 25 mg/kg relative to control; format: organism-based; design: dose 25 mg/kg; conditions: in vivo
L1210 [16] = assay: Antitumor activity against mouse L1210 cells allografted in mouse assessed as tumor growth inhibition at 400 mg/kg relative to control; format: functional; method in brief: as §1
Mus musculus [17] = assay: Toxicity in mouse allografted with mouse P388 cells assessed as survival at 100 mg/kg; format: organism-based; design: dose 100 mg/kg; conditions: in vivo
Mus musculus [18] = assay: Toxicity in mouse allografted with mouse L1210 cells assessed as change in body weight at 400 mg/kg relative to control; format: organism-based; design: dose 400 mg/kg; conditions: in vivo; method in brief: as §1
L1210 [19] = assay: Antitumor activity against mouse L1210 cells allografted in mouse assessed as tumor growth inhibition at 200 mg/kg relative to control; format: functional; method in brief: as §1
Mus musculus [20] = assay: Toxicity in mouse allografted with mouse P388 cells assessed as change in body weight at 50 mg/kg relative to control; format: organism-based; design: dose 50 mg/kg; conditions: in vivo
Mus musculus [21] = assay: Toxicity in mouse allografted with mouse L1210 cells assessed as survival at 200 mg/kg; format: organism-based; design: dose 200 mg/kg; conditions: in vivo; method in brief: as §1
Mus musculus [22] = assay: Toxicity in mouse allografted with mouse L1210 cells assessed as survival at 100 mg/kg; format: organism-based; design: dose 100 mg/kg; conditions: in vivo; method in brief: as §1
P388 [23] = assay: Antitumor activity against mouse P388 cells allografted in mouse assessed as tumor growth inhibition at 50 mg/kg relative to control; format: functional
P388 [24] = assay: Antitumor activity against mouse P388 cells allografted in mouse assessed as tumor growth inhibition at 100 mg/kg relative to control; format: functional
Mus musculus [25] = assay: Toxicity in mouse allografted with mouse P388 cells assessed as change in body weight at 100 mg/kg relative to control; format: organism-based; design: dose 100 mg/kg; conditions: in vivo
L1210 [26] = assay: Antitumor activity against mouse L1210 cells allografted in mouse assessed as tumor growth inhibition at 100 mg/kg relative to control; format: functional; method in brief: as §1
Mus musculus [27] = assay: Toxicity in mouse allografted with mouse P388 cells assessed as survival at 50 mg/kg; format: organism-based; design: dose 50 mg/kg; conditions: in vivo
Mus musculus [28] = assay: Toxicity in mouse allografted with mouse P388 cells assessed as survival at 25 mg/kg; format: organism-based; design: dose 25 mg/kg; conditions: in vivo
P388 [29] = assay: Antitumor activity against mouse P388 cells allografted in mouse assessed as tumor growth inhibition at 25 mg/kg relative to control; format: functional
Mus musculus [30] = assay: Toxicity in mouse allografted with mouse L1210 cells assessed as change in body weight at 200 mg/kg relative to control; format: organism-based; design: dose 200 mg/kg; conditions: in vivo; method in brief: as §1

| Compound | inhibition (INH) (Rattus norvegicus) | Activity (Mus musculus [1]) | Activity (Mus musculus [3]) | Activity (Mus musculus [4]) | Activity (Mus musculus [5]) | T/C (L1210 [6]) | Activity (Mus musculus [9]) | T/C (L1210 [10]) | Activity (Mus musculus [11]) | T/C (L1210 [12]) | other results |
| --- | --- | --- | --- | --- | --- | --- | --- | --- | --- | --- | --- |
| CN1C[C@H](CC#N)C[C@@H]2c3cccc4[nH]c(Cl)c(c34)C[C@H]21 [LERGOTRILE] | 71% | – | – | – | – | – | – | – | – | – | – |
| C[C@H]1CC[C@H](NC(=O)N(CCCl)N=O)CC1 | – | -6.6 g | -4.8 g | -0.2 g | Non-toxic | 301% | -3.4 g | 256% | Non-toxic | 327% | Activity (Mus musculus [2]): Non-toxic; Activity (Mus musculus [7]): 0.4 g; Activity (Mus musculus [8]): Not Active; T/C (L1210 [13]): 187% |
| CN1CC(CO)=C[C@@H]2c3cccc4c3c(cn4N=O)C[C@H]21 | 36% | – | – | – | – | – | – | – | – | – | – |
| CN1CC(COC(=O)NCCCl)=C[C@@H]2c3cccc4[nH]cc(c34)C[C@H]21 | 87% | – | – | – | – | – | – | – | – | – | – |
| CN1CC(CO)=C[C@@H]2c3cccc4[nH]cc(c34)C[C@H]21 | 71% | – | – | – | – | – | – | – | – | – | – |
| CC(C)[C@H]1C(=O)N2CCC[C@H]2[C@]2(O)O[C@](NC(=O)[C@@H]3C=C4c5cccc6[nH]cc(c56)C[C@H]4N(C)C3)(C(C)C)C(=O)N12 [ERGOCORNINE] | 88% | – | – | – | – | – | – | – | – | – | – |
| CN1C[C@H](NC(=O)N(CCCl)N=O)C[C@@H]2c3cccc4c3c(cn4N=O)C[C@H]21 | 17% | -3.4 g | -2.2 g | -1.2 g | Non-toxic | 117% | -1.8 g | 105% | Non-toxic | 121% | Activity (Mus musculus [14]): Non-toxic; Activity (Mus musculus [15]): -0.4 g; T/C (L1210 [16]): 289%; Activity (Mus musculus [17]): Non-toxic; Activity (Mus musculus [18]): -6.4 g; T/C (L1210 [19]): 164%; Activity (Mus musculus [20]): 0 g; Activity (Mus musculus [21]): Non-toxic; Activity (Mus musculus [22]): Non-toxic; T/C (P388 [23]): 166%; T/C (P388 [24]): 201%; Activity (Mus musculus [25]): -1.8 g; T/C (L1210 [26]): 144%; Activity (Mus musculus [27]): Non-toxic; Activity (Mus musculus [28]): Non-toxic; T/C (P388 [29]): 137%; Activity (Mus musculus [30]): -5.2 g |
| CN1C[C@H](N)C[C@@H]2c3cccc4[nH]cc(c34)C[C@H]21 | 57% | – | – | – | – | – | – | – | – | – | – |
| CN1C[C@H](NC(=O)N(CCCl)N=O)C[C@@H]2c3cccc4[nH]cc(c34)C[C@H]21 | 28% | -4 g | -2.8 g | -1.2 g | Non-toxic | 137% | -1.4 g | 119% | Non-toxic | 154% | Activity (Mus musculus [14]): Non-toxic; Activity (Mus musculus [18]): -7.6 g; T/C (L1210 [19]): 390%; Activity (Mus musculus [21]): Non-toxic; Activity (Mus musculus [22]): Non-toxic; T/C (L1210 [26]): 248%; Activity (Mus musculus [30]): -6 g |
